Experimental data: article PMC5987874 (The Journal of General Physiology, 2018)
Residue numbers refer to the chain shown, from its start. Several values for one entry are separate records, joined by “and”; a condition that tells them apart may be missing. Equal entries are not always repeated. Where two headings read alike, the source gives them in different places.

Assays:
Assay in all cases: Whole-cell voltage clamp, Zn^2+ modulation of GAQ gating
Assay type in all cases: cell-based
human Hv1 H140A-H193A = biological target: T1, human Hv1 H140A-H193A (Homo sapiens, UniProt Q96D96, H140A/H193A)
T1 sequence (Q96D96 1-273 H140A/H193A): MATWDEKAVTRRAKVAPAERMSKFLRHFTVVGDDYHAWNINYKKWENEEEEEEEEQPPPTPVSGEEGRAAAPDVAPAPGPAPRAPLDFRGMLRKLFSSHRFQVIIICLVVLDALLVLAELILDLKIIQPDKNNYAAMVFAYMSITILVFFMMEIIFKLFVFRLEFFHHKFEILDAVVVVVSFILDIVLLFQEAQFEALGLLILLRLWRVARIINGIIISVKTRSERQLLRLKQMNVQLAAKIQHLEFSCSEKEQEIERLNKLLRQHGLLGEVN
Summary of the method: (§1)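 Whole-cell patch clamp at ~21°C. Pipette and bath (mM): ~80 TMA-MeSO3, 100 Bis-Tris, 8 HCl, pH 6.5, 310–320 mOsm. ZnCl2 was diluted into bath solution and applied by gravity superfusion, at least 2 min per change. Test step voltage was set per construct from its V0.5. G_STEP = end-of-step current/(V−V_REV). Effect = 1 − G_Zn/G_control, fitted to the Hill equation. IC50 and nH are means ± SEM from separate cells. ΔpIC50 was tested by unpaired t test, P<0.05.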

[1] = biological target: T2, human Hv1 E119H (E^1.58H) (Homo sapiens, UniProt Q96D96, E119H)
T2 sequence (Q96D96 1-273 E119H): T1 sequence (Q96D96 1-273 H140A/H193A) with E119H, A140H, A193H
Summary of the method: as §1

human Hv1 E119H-H140A = biological target: T3, human Hv1 E119H-H140A (Homo sapiens, UniProt Q96D96, E119H/H140A)
T3 sequence (Q96D96 1-273 E119H/H140A): T1 sequence (Q96D96 1-273 H140A/H193A) with E119H, A193H
Summary of the method: as §1

human Hv1 D123H-H140A = biological target: T4, human Hv1 D123H-H140A (Homo sapiens, UniProt Q96D96, D123H/H140A)
T4 sequence (Q96D96 1-273 D123H/H140A): T1 sequence (Q96D96 1-273 H140A/H193A) with D123H, A193H
Summary of the method: as §1

[2] = biological target: T5, human Hv1 D130H (D^1.69H) (Homo sapiens, UniProt Q96D96, D130H)
T5 sequence (Q96D96 1-273 D130H): T1 sequence (Q96D96 1-273 H140A/H193A) with D130H, A140H, A193H
Summary of the method: as §1

human Hv1 D130H-H140A = biological target: T6, human Hv1 D130H-H140A (Homo sapiens, UniProt Q96D96, D130H/H140A)
T6 sequence (Q96D96 1-273 D130H/H140A): T1 sequence (Q96D96 1-273 H140A/H193A) with D130H, A193H
Summary of the method: as §1

[3] = VSTEP 100 mV, calculated as log (IC50)
[4] = VSTEP 120 mV, calculated as log (IC50)
[5] = VSTEP 80 mV, calculated as log (IC50)
[6] = read-out: Mean IC50 @ VSTEP, VSTEP 80 mV, pH 6.5, mean of fits in separate cells
[7] = read-out: IC50, fit of the mean data to a Hill function, Fig. 4C

## [Cl-].[Cl-].[Zn+2] [Zn^2+, ZnCl2]
Human Hv1 H140A-H193A; Fig. 2C
  nH, fit of the mean data to a Hill function: 1.5
Human Hv1 H140A-H193A; H140A-H193A vs H140A
  Mean ΔpIC50 = (pIC50_1 - pIC50_2): −1.65
Human Hv1 H140A-H193A; H140A-H193A vs H193A
  Mean ΔpIC50 = (pIC50_1 - pIC50_2): −1.30
Human Hv1 H140A-H193A; H140A-H193A vs WT
  Mean ΔpIC50 = (pIC50_1 - pIC50_2): −2.68
Human Hv1 H140A-H193A; VSTEP 100 mV
  Hill value: 1.57
  IC50: 1.7 ± 0.3 mM
Human Hv1 H140A-H193A; [3]
  pIC50: −2.76
Human Hv1 H140A-H193A; read-out: IC50, fit of the mean data to a Hill function, Fig. 2C
  IC50: 1.74 mM
[1]; E119H vs WT
  Mean ΔpIC50 = (pIC50_1 - pIC50_2): 0.8 and 0.77
[1]; Fig. 3C
  nH, fit of the mean data to a Hill function: 0.9
[1]; VSTEP 100 mV
  Hill value: 1.08
[1]; [3]
  pIC50: 6.22
[1]; read-out: IC50, fit of the mean data to a Hill function, Fig. 3C
  IC50: 600 nM
Human Hv1 E119H-H140A; E119H-H140A vs H140A
  Mean ΔpIC50 = (pIC50_1 - pIC50_2): 1.81
Human Hv1 E119H-H140A; Fig. 4A
  nH, fit of the mean data to a Hill function: 1.2
Human Hv1 E119H-H140A; VSTEP 120 mV
  Hill value: 2.09
Human Hv1 E119H-H140A; [4]
  pIC50: 6.23
Human Hv1 E119H-H140A; read-out: IC50, fit of the mean data to a Hill function, Fig. 4A
  IC50: 670 nM
Human Hv1 D123H-H140A; D123H-H140A vs H140A
  Mean ΔpIC50 = (pIC50_1 - pIC50_2): 0.36
Human Hv1 D123H-H140A; Fig. 4B
  nH, fit of the mean data to a Hill function: 0.5
Human Hv1 D123H-H140A; VSTEP 80 mV
  Hill value: 0.58
Human Hv1 D123H-H140A; [5]
  pIC50: −4.78
Human Hv1 D123H-H140A; read-out: IC50, fit of the mean data to a Hill function, Fig. 4B
  IC50: 20.5 µM
Human Hv1 D123H-H140A; [6]
  IC50: 18 µM
[2]; D130H vs WT
  Mean ΔpIC50 = (pIC50_1 - pIC50_2): 0.22
[2]; Fig. 4C
  nH, fit of the mean data to a Hill function: 0.7
[2]; VSTEP 120 mV
  Hill value: 0.95
[2]; [4]
  pIC50: 5.67
[2]; [7]
  IC50: 2400 nM
Human Hv1 D130H-H140A; D130H-H140A vs H140A
  Mean ΔpIC50 = (pIC50_1 - pIC50_2): 0.01
Human Hv1 D130H-H140A; Fig. 4C
  nH, fit of the mean data to a Hill function: 0.5
Human Hv1 D130H-H140A; VSTEP 80 mV
  Hill value: 0.58
Human Hv1 D130H-H140A; [5]
  pIC50: −4.42
Human Hv1 D130H-H140A; [7]
  IC50: 39.7 µM
Human Hv1 D130H-H140A; [6]
  IC50: 41.5 µM
